Compounds with a hit are over-represented: about 1.8% of the library has one in this group of screens.
NPY Y1 blocker: NPY-Y1 (human) receptor antagonism | HEK293-CNG Y1 cells, membrane potential fluorescence; NPY at EC95, then isoproterenol | inhibition, % at 3.6 µM | actives 1% (n = 200,000) | AID 1040;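 active means inhibition above the campaign mean inhibition of all tested compounds plus 3 SD, cut at about 20% in these data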;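 further: 0% = DMSO wells given NPY plus isoproterenol and 100% = isoproterenol alone without NPY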
Target sequence (P25929 whole entry, looked up): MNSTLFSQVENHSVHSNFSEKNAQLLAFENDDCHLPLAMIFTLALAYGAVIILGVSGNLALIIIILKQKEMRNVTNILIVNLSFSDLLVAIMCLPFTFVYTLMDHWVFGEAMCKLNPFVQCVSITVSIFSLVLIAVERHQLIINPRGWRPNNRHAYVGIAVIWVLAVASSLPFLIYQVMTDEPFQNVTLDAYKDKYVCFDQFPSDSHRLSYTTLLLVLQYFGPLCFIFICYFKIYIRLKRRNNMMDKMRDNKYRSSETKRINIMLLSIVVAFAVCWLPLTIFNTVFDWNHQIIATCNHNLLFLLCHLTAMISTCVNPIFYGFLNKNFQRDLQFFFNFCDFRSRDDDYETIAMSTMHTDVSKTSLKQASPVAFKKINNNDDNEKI
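Test system – HEK293 Y1/CNG channel cell line · Also added – NPY agonist 25 nM, then isoproterenol 1 µM plus Ro 20-1724 25 µM · Compound dosing – one concentration, 3.6 µM, in 0.4% DMSO · Schedule – compound incubation 1 h at room temperature, readout 45 min post-stimulation · Technique – fluorescence, membrane potential probe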
NPY-Y2 antag: blocks the human neuropeptide Y Y2 receptor | P49146 | NPY-Y2 expressing cells, antagonist mode | inhibition, % at 2.7 µM | actives 0.99% (n = 140,000) | AID 793;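 further: 0% = vehicle with agonist challenge and 100% = reference antagonist with challenge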
NPY2 pot ag: potentiators or agonists of human neuropeptide Y receptor Y2; actives 0.45% (n = 220,000); activation, % at 3.6 µM; cells expressing NPY-Y2, potentiator/agonist read-out; P49146; in the data active means activation above about 27%;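 further: cells stimulated with NPY near EC25 plus isoproterenol at EC100; 0% = vehicle plus submaximal agonist and 100% = vehicle plus saturating agonist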
NPY-Y1 PAM-ag: human NPY-Y1 potentiation or agonism, primary screen. NPY-Y1 expressing cells, potentiator/agonist activation. activation, % at 3.6 µM. actives 0.37% (n = 220,000). AID 1304; in the data active means activation above about 33%, passing the limit was not always enough;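 further: cells stimulated with NPY at EC10 then isoproterenol at EC100; 0% = low agonist plus stimulus and 100% = saturating agonist plus stimulus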
NPY1 antag ctr: antagonizes human NPY-Y1, counter-screen to NPY-Y2 antagonists. shares compounds with NPY-Y2 antag. cell-based NPY-Y1 antagonism counterscreen. inhibition, % at 3.6 µM. actives 19% (n = 710); in the data active means inhibition above about 20%;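 further: cells challenged with NPY then isoproterenol with cAMP sensed through a CNG channel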
NPY-Y2 ant conf: human NPY-Y2 antagonism, confirmation; inhibition, % at 2.8 µM; HEK293 NPY-Y2 CNG channel, membrane potential fluorescence; shares compounds with NPY-Y2 antag; actives 32% (n = 710);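 active means mean inhibition of triplicate wells above the hit cutoff set in the primary screen, cut at about 17% in these data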;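 further: 0% = DMSO with NPY challenge and 100% = BIIE0246 high control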
NPY-Y1 ant conf: confirmation of human neuropeptide Y receptor Y1 antagonists. actives 21% (n = 1,200). HEK293-CNG NPY-Y1, membrane potential fluorescence, cAMP; NPY challenge against isoproterenol-raised cAMP. AID 1254. shares compounds with NPY Y1 blocker. inhibition, % at 3.6 µM; in the data active means inhibition above about 20%;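 further: 0% = vehicle with agonist plus stimulus and 100% = stimulus alone without agonist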
NPY-Y2 antag ct: antagonizes human NPY-Y2, counter-screen to NPY-Y1 antagonists; actives 28% (n = 1,200); HEK293 NPY-Y2 CNG membrane potential fluorescence, antagonism; cells given NPY, then isoproterenol; shares compounds with NPY Y1 blocker; AID 1255; inhibition, % at 3.6 µM;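 further: 0% = DMSO with agonist challenge and 100% = reference antagonist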
Numbers without * were called inactive; . = no result given. Unless noted, no stated cut-off is given here; in the data, active means inhibition above about 17%; inactive means the rest.

SMILES | NPY Y1 blocker | NPY-Y2 antag | NPY2 pot ag | NPY-Y1 PAM-ag | NPY-Y1 ant conf | NPY-Y2 antag ct | others
Cc1ccsc1C(=O)C1CCCN(Cc2ccccc2O)C1 (stereo unspecified) | 10 | . | -8 | -6 | . | .
COc1ccc2c(CN3CC=C(c4ccccc4)CC3)cc(=O)oc2c1 | 3 | . | -9 | -12 | . | .
COc1cccc(C(=O)C2CCCN(Cc3ccc4nonc4c3)C2)c1 (stereo unspecified) | 29* | . | -18 | -8 | 9 | 6
CCOc1ccc(N2C(=O)NC(=O)/C(=C/c3cnc(SC)nc3)C2=O)cc1 | -5 | . | 1 | -17 | . | .
Cc1cc(NCCN)nc2ccccc12 | 21* | 12 | -20 | -31 | 13 | 16
CC(CCc1ccccc1)NC(C)C(O)c1ccc(O)cc1 (stereo unspecified) | -9 | 4 | 86* | 92* | . | .
Cn1c(O)c(/C=N/N2CCOCC2)c(=O)[nH]c1=S | . | . | 10 | 3 | . | .
CCOC(=O)C1(CCc2ccccc2)CCN(C2CCSCC2)CC1 | 23* | . | -14 | -22 | 11 | 10
CCC(=NCCC(c1ccccc1)c1ccccc1)c1c(O)[nH]c(=O)[nH]c1=O | 7 | 35* | -7 | -22 | . | . | NPY1 antag ctr=40*;NPY-Y2 ant conf=67*
CCOc1cc(C2NCc3ccccc3-n3cccc32)ccc1O (stereo unspecified) | 22* | 8 | 0 | -16 | 8 | 6
O=C(c1ccco1)c1cn(Cc2ccccc2Cl)c2ccccc12 | 12 | 24* | -21 | -28 | . | . | NPY1 antag ctr=13;NPY-Y2 ant conf=11
Cc1ccsc1C(=O)C1CCCN(Cc2cccn2-c2ccccn2)C1 (stereo unspecified) | 29* | . | -35 | -36 | 21* | 24*
O=c1c2cc(Br)ccc2[nH]c(=S)n1-c1ccccc1 | -4 | . | 0 | -7 | . | .
CCOC(=O)c1c(C)n(Cc2ccco2)c2ccc(O)cc12 | 2 | 3 | -4 | -4 | . | .
C=C[C@@H]1C[C@@]1(C)[C@@H](NP(=O)(c1ccccc1)c1ccccc1)c1ccccc1 | 38* | 23* | -6 | -34 | . | .
CC12CC[C@H]3[C@@H](CCC4(O)C[C@H](O)CCC34/C=N/NC(=O)c3ccccc3Cl)C1(O)CCC2C1=CC(=O)OC1 (stereo partly specified) | . | . | -38 | -13 | . | .
COc1cccc(C2(O)CCN(CC(=O)Nc3nc(C)cs3)CC2)c1 | 2 | . | -1 | -13 | . | .
COc1ccc(/C=C/C(=O)c2c(O)n(CCC3=CCCCC3)c(=O)[nH]c2=O)cc1OC | . | . | 8 | 7 | . | .
CCOP(=S)(OCC)c1ccc(N(C)C)cc1 | 15 | 17* | -15 | -7 | . | . | NPY1 antag ctr=17;NPY-Y2 ant conf=7
Cc1[nH]c2ccccc2c1C(=O)C(=O)N1CCC2(CC1)OCCO2 | 0 | . | -1 | 2 | . | .
Cc1cc(OC(=O)CCCNC(=O)OC(C)(C)C)c2c3c(c(=O)oc2c1)CCC3 | 2 | 2 | -18 | 1 | . | .
COc1ccc2ccc(O)c(CN3CC=C(c4ccccc4)CC3)c2c1 | 23* | . | -19 | -26 | 15 | 24*
COc1cccc(NP(=O)(Oc2ccccc2)Oc2ccccc2)c1 | 22* | 5 | -5 | -4 | 6 | 8
O=c1[nH]c(=O)n(-c2cccc3ccccc23)c(O)c1/C=N/N1CCCCC1c1cccnc1 (stereo unspecified) | 25* | 10 | -2 | -8 | 3 | 4
CN(CC1COc2ccccc2O1)c1nc(-c2cccnc2)nc2ccccc12 (stereo unspecified) | 22* | 14 | -26 | -9 | 11 | 14
SMILES | NPY Y1 blocker | NPY-Y2 antag | NPY2 pot ag | NPY-Y1 PAM-ag | NPY-Y1 ant conf | NPY-Y2 antag ct | others
CN(C)P(=O)(CCl)Nc1ccccc1 (stereo unspecified) | 0 | 3 | 3 | -4 | . | .
CCOP(=O)(OCC)C(NC(C)=O)C(Cl)(Cl)Cl (stereo unspecified) | -3 | 0 | -22 | -8 | . | .
CC/C(=N\N1CCCCCC1)c1c(O)n(-c2ccccc2C)c(=O)[nH]c1=O | -4 | 7 | 4 | -6 | . | .
O=P(Oc1ccccc1)(Oc1ccccc1)C(Nc1ccccc1)c1ccccc1 (stereo unspecified) | 6 | 28* | 1 | -6 | . | . | NPY1 antag ctr=27*;NPY-Y2 ant conf=20*
N#Cc1ccccc1Cn1cc(C(=O)c2ccco2)c2ccccc21 | 16 | 17* | 1 | -51 | . | . | NPY1 antag ctr=6;NPY-Y2 ant conf=5
COc1cc(OC)c(C=O)c(OC(=O)N(C)C)c1 | 1 | . | 5 | 21 | . | .
CCOc1cccc(C2NCc3ccccc3-n3cccc32)c1O (stereo unspecified) | 2 | 1 | -2 | 3 | . | .
CCC(C)n1c(O)c(/C=N/Nc2ccccc2)c(=O)[nH]c1=S (stereo unspecified) | -1 | 2 | -2 | -2 | . | .
CC1CCC(C(C)C)C(OC(=O)COC(=O)c2ccccc2N)C1 (stereo unspecified) | 18 | 18* | -17 | -34 | . | . | NPY1 antag ctr=9;NPY-Y2 ant conf=14
COC(=O)[C@H]1C[C@@H]1[C@H](NP(=O)(c1ccccc1)c1ccccc1)c1ccccc1 | 40* | 19* | -13 | -36 | . | .
Cc1ccccc1C(O)(Cc1ccccc1)C1CN2CCC1CC2 (stereo unspecified) | 21* | 11 | -7 | -26 | 5 | 9
Cc1c(C(=O)C(=O)N2CCC3(CC2)OCCO3)c2ccccc2n1C | -1 | . | 2 | 4 | . | .
CN1CCC(N(C)c2nc(-c3ccc([N+](=O)[O-])cc3)nc3ccccc23)CC1 | 1 | 1 | 11 | 25 | . | .
COc1cccc(NC(=O)N2CCC3(CC2)OCCO3)c1 | -2 | -2 | 5 | -2 | . | .
CN(C)C(Cc1ccccc1)C(=O)c1ccc(-c2ccccc2)cc1 (stereo unspecified) | 27* | 12 | -20 | -34 | 10 | 13
